# Pf Dd2 growth = P. falciparum Dd2 growth inhibitors, primary screen, SYBR Green fluorescence, single dose replicates; activity change, % at 10 µM; 94,000 compounds, 2.3% hits; 72 h; stronger effect = lower value; in the data active means activity change below about -80%; inconclusive means no clear call, values can overlap the other calls
# T cruzi growth-1 = T. cruzi intracellular proliferation inhibitors, primary screen, cell-based, beta-gal Tulahuen parasites, NIH3T3 host, luminescence; T. cruzi beta-gal in NIH3T3, GalScreen luminescence, 90 h; 77,000 compounds, 5.9% hits; inhibition, % at 8.34 µM;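 active means mean inhibition above about 93%, with at least 55% of replicates each passing it, limit read from the data, passing the limit was not always enough; inconclusive means only one of those two conditions holds; inactive means neither condition holds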
# IDH1 R132H inh = inhibitors of IDH1 R132H reductase, primary screen, biochemical, plate reader, single point; 70,000 compounds, 0.18% hits; Isocitrate dehydrogenase [NADP] cytoplasmic (Homo sapiens), O75874; diaphorase/resazurin fluorescence, 60 min; AID 624101, 2012; inhibition, % at 10 µM; in the data active means inhibition above about 34%; inconclusive means no clear call, values can overlap the other calls; inactive means below about 11%;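 further: 0% = DMSO and 100% = no enzyme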
# KDM4C inh = inhibitors of GASC-1 (KDM4C) histone demethylase, primary screen, biochemical, single concentration HTS; 96,000 compounds, 0.15% hits; Lysine-specific demethylase 4C (Homo sapiens), Q9H3R0; inhibition, % at 12.5 µM; GST-KDM4C 2-372, H3K9me3 peptide, LANCE TR-FRET;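 active means mean replicate inhibition above about 25%, with at least 55% of replicates also reaching it, limit read from the data, passing the limit was not always enough; inconclusive means only one of those two conditions met; inactive means neither condition met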
# Target sequence (Q9H3R0 2-372 limits assumed): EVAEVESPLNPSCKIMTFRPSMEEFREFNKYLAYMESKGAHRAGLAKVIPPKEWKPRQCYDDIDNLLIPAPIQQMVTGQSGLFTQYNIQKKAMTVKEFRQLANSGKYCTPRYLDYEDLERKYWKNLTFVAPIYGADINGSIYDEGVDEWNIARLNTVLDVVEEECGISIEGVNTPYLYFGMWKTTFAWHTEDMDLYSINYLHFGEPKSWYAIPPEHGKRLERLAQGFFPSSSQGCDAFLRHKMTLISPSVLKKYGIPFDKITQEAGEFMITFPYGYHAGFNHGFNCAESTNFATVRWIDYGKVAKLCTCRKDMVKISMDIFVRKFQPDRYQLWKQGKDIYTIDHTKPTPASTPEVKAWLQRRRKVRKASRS
#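 Test system: N-terminal GST-fused human GASC-1 (KDM4C) fragment, residues 2-372; quantity: GASC-1 enzyme at 10 nM final in reaction; dosing: single dose; schedule: 30 min demethylation and 1 h detection at room temperature; signal: LANCE TR-FRET, excitation 340 nm, emissions 618 and 671 nm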
# T cruzi growth-2 = T. cruzi intracellular proliferation inhibitors, confirmation, cell-based, NIH3T3 host, beta-gal parasite, luminescence, cherry-pick; shares compounds with T cruzi growth-1; T. cruzi beta-gal in NIH3T3, GalScreen luminescence, 90 h; inhibition, % at 8.35 µM; 5,600 compounds, 72% hits; AID 651739, 2012;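 active means mean replicate inhibition above about 95% and at least 55% of replicates individually reaching it, limit read from the data; inconclusive means only one of the two criteria is met; inactive means neither criterion is met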
# T cruzi growth-3 = inhibitors of intracellular T. cruzi replication, confirmation, NIH3T3 host cells, beta-gal parasites, cherry-pick, set 2; shares compounds with T cruzi growth-1; T. cruzi beta-gal in NIH3T3, GalScreen luminescence, 90 h; inhibition, % at 2.09 µM; 5,600 compounds, 21% hits; AID 651740, 2012;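 active means mean inhibition above about 95%, with at least 55% of replicates also reaching it, limit read from the data; inconclusive means meets just one of the two conditions; inactive means meets neither condition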;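 further: plate controls were neutral control median for no effect and positive control median for full effect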
# NIH3T3 tox = cytotoxicity in mouse NIH/3T3 fibroblasts, confirmation, cytotoxicity control for T. cruzi proliferation inhibitor project, cell-based, cherry-pick, single point | shares compounds with T cruzi growth-1 | NIH/3T3 viability, CellTiter-Glo ATP luminescence, 90 h | 5,600 compounds, 14% hits | cytotoxicity (signal decrease), % at 8.35 µM;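 active means mean signal decrease across replicates above about 35% based on untreated-well scatter, with enough replicates individually passing, limit read from the data; inconclusive means no rule stated though some were filed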;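 further: 0% = median of neutral control wells and 100% = median of positive control wells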
# NIH3T3 tox 2 = NIH/3T3 fibroblast cytotoxicity, confirmation, cytotoxicity control, cell-based, cherry-pick, single point, set 2 | shares compounds with T cruzi growth-1 | NIH/3T3 viability, CellTiter-Glo ATP luminescence, 90 h | inhibition, % at 24.9 µM | 5,600 compounds, 56% hits | AID 651744, 2012;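 active means mean loss of cell viability signal at or above a set limit, and enough replicates individually reaching it; inconclusive means meets only the mean limit or only the replicate share; inactive means meets neither condition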;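 further: 0% = median of neutral control wells and 100% = median of positive control wells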
# An asterisk follows results filed as active; ? = inconclusive; · = not tested or not shown. Rows were chosen to be rich in hits. Some 5.8% of all compounds tested hit in one or more screens of this group.
SMILES,Pf Dd2 growth,T cruzi growth-1,IDH1 R132H inh,KDM4C inh,T cruzi growth-2,T cruzi growth-3,NIH3T3 tox,NIH3T3 tox 2
C[C@H]1CN([C@@H](C)CO)C(=O)c2cc(C#Cc3ccccc3F)cnc2O[C@@H]1CN(C)C(=O)C1CCC1,-52.6,97.2*,0.2,-0.3,103.7*,44.1,30.4,45.3*
CCCN(C)C[C@H]1OCCCC[C@@H](C)Oc2ccc(NS(=O)(=O)c3ccc(C)cc3)cc2C(=O)N([C@H](C)CO)C[C@@H]1C,-52.3,90.5,1.4,2.5,·,·,·,·
C[C@@H]1CN([C@@H](C)CO)S(=O)(=O)c2ccc(-c3cccc(F)c3)cc2O[C@@H]1CN(C)S(=O)(=O)c1ccc(F)cc1,1.1,119.8,·,0.1,·,·,·,·
COc1ccc(S(=O)(=O)N(C)C[C@H]2OCCCC[C@H](C)Oc3ccc(NC(=O)NC4CCCCC4)cc3C(=O)N([C@H](C)CO)C[C@@H]2C)cc1,-63.8,104.4*,-0.5,-0.3,112.1*,7.4,-0.2,2.4
CCCC#Cc1ccc([C@@H]2[C@H](CO)N3CCCCN(C(=O)c4ccc5c(c4)OCO5)C[C@@H]23)cc1,-23.7,?,·,-1.5,105.7*,38.0,30.4,102.9*
COc1ccc(S(=O)(=O)N(C)C[C@@H]2OCCCC[C@H](C)Oc3ccc(NC(=O)C4CCCCC4)cc3C(=O)N([C@H](C)CO)C[C@H]2C)cc1,-85.6*,99.0*,1.2,-0.2,64.3,38.5,19.8,?
CCC(=O)Nc1ccc2c(c1)OC[C@H](C)N(Cc1ccccn1)C[C@H](C)[C@@H](OC)CN(C)C2=O,12.0,47.5,0.1,0.8,·,·,·,·
CCCNC(=O)Nc1ccc2c(c1)OC[C@@H](C)N(CCC(F)(F)F)C[C@@H](C)[C@H](OC)CN(C)C2=O,-66.0,·,·,-0.1,·,·,·,·
N#C[C@H]1[C@H](c2ccc(C#Cc3cccc(F)c3)cc2)[C@H](CO)N1C(=O)C1CCCC1,-45.1,104.7*,·,-0.1,102.2*,76.7,10.5,95.3*
O=C(C[C@H]1CC[C@H]2[C@@H](COC[C@@H](O)CN2Cc2ccc3c(c2)OCO3)O1)Nc1ccccc1,-9.2,71.3,·,0.7,·,·,·,·
Cc1ccccc1-c1ccc2c(c1)O[C@@H](CN(C)C(=O)Nc1ccc(F)cc1)[C@H](C)CN([C@H](C)CO)S2(=O)=O,3.9,·,0.4,-0.3,·,·,·,·
CC(C)C#Cc1ccc([C@@H]2[C@H]3CN(C(=O)c4ccc5c(c4)OCO5)CCCCN3[C@H]2CO)cc1,-8.3,39.5,·,-0.9,·,·,·,·
Cc1ccc(-c2ccc([C@@H]3[C@@H](CO)N4CCCCN(C(=O)c5ccc(F)cc5)C[C@H]34)cc2)cc1,-4.1,104.3*,·,3.4,107.7*,61.5,33.1,103.7*
O=C(CCN1CCCCC1)N[C@H]1CC[C@H](CCNS(=O)(=O)c2ccc(Cl)cc2)O[C@H]1CO,-9.7,-52.6,0.2,0.2,·,·,·,·
C[C@@H]1CCCCO[C@H](CN(C)C(=O)c2ccncc2)[C@@H](C)CN([C@@H](C)CO)C(=O)c2cc(NC(=O)c3ccncc3)ccc2O1,-0.4,101.0*,1.3,0.7,-14.0,-23.7,11.6,8.3
C[C@H](CO)N1C[C@H](C)[C@@H](CN(C)Cc2ccc(C(=O)O)cc2)Oc2c(NC(=O)c3nc4ccccc4s3)cccc2C1=O,9.3,41.5,-9.9,0.1,·,·,·,·

# Bioassay records: PubChem, Broad Institute
